Experimental data published in ChEMBL document CHEMBL1649392, “Synthesis of substituted 3-amino-N-phenyl-1H-indazole-1-carboxamides endowed with antiproliferative activity” (Eur J Med Chem, 2011).

Assay: Cytotoxicity in HFF cells after 72 hrs by trypan blue exclusion assay
Type: cell-based
Settings: human
Summary of the method: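 Human normal fibroblasts, 2 × 10⁵ per well, seeded in RPMI 1640 with 10% fetal calf serum plus penicillin and streptomycin at 37 °C under CO₂. Compound added after 24 h. Living cells counted at 72 h by trypan blue exclusion, expressed as percent of control proliferation; GI50 derived.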

For `CCCCOc1ccc(NC(=O)n2nc(N)c3cc(N)ccc32)cc1`, the GI50 at 72 h was 32 µM.
